Experimental data taken from ChEMBL document CHEMBL1121439, “Accumulation of drugs by guinea pig isolated atria. Quantitative correlations” (J Med Chem, 1980).

What was measured:
[1] = Partition coefficient (logP); assay type: physicochemical; conditions: octanol/water
Cavia porcellus = organism: Cavia porcellus; test: Ability to bind to guinea pig atrial homogenate; conditions: Cardiac atrium
How it was run: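 Guinea pig left and right atria were blotted 90 s, weighed, and homogenized (6%, g/v) in ice-cold 0.067 M Sørensen phosphate buffer, pH 7.4, for three 20-s bursts. Radiolabeled drug (3.3×10^-6 M) was incubated with 4% (g/v) homogenate for 90 min at room temperature under partial saturation. Total aliquot and supernatant after 145000g, 15 h, 25 °C were counted. Result given as log B/F.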

[2] = Tested for the dissociation constant of the compound; assay type: ADME
Albumin [3] = target: T1, Albumin (Homo sapiens, UniProt P02768); test: Ability to bind to human serum albumin (HSA)
T1 sequence (P02768 whole entry): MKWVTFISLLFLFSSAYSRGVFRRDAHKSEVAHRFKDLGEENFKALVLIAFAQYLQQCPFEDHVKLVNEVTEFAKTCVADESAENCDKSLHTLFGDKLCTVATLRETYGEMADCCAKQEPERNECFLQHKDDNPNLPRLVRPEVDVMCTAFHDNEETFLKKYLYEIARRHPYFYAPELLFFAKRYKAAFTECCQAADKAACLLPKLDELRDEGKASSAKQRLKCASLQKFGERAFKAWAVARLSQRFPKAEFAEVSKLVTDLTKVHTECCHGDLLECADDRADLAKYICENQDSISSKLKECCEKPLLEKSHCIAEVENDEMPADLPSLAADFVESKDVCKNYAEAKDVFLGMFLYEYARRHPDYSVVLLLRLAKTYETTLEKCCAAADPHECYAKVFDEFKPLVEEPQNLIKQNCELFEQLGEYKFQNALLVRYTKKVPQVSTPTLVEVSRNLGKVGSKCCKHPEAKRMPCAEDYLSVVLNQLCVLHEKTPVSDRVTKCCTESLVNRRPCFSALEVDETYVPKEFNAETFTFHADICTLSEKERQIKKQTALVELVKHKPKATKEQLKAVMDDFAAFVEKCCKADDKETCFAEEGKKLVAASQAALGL

Albumin [4] = target: T1, Albumin; test: Ability to bind to human serum albumin
How it was run: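 Purified human serum albumin, 4% (g/v), with radiolabeled drug at 3.3×10^-6 M in 0.067 M Sørensen phosphate buffer pH 7.4 (partial saturation). Incubated 90 min at room temperature. Radioactivity counted in an aliquot before and after centrifugation at 145000g for 15 h at 25 °C. Binding expressed as log B/F.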

Row | Compound | logP ([1]; read-out: logP) | Log B/F (Cavia porcellus) | pKa [2] | Log B/F (Albumin [3]) | logP [1] | Log B/F (Albumin [4])
1 | C=CCc1ccccc1OCC(O)CNC(C)C (configuration not stated) [ALPRENOLOL] | 3.1 | -0.158 | – | – | – | –
2 | COc1ccc(CCN(C)CCCC(C#N)(c2ccc(OC)c(OC)c2)C(C)C)cc1OC (configuration not stated) | – | 0.114 | 9.2 | – | – | –
3 | CCC(c1ccccc1)c1c(O)c2ccccc2oc1=O (configuration not stated) [PHENPROCOUMON] | 3.62 | – | 5 | 2.128 | – | –
4 | C[C@H]1O[C@@H](O[C@H]2[C@@H](O)C[C@H](O[C@H]3[C@@H](O)C[C@H](O[C@H]4CC[C@@]5(C)[C@H](CC[C@@H]6[C@@H]5CC[C@]5(C)[C@@H](C7=CC(=O)OC7)CC[C@]65O)C4)O[C@@H]3C)O[C@@H]2C)C[C@H](O)[C@@H]1O [DIGITOXIN] | 1.76 | – | – | 3.222 | – | –
5 | CCCNC(C)C(=O)Nc1c(C)csc1C(=O)OC (configuration not stated) [ARTICAINE] | – | -0.739 | 7.8 | -0.281 | 2.41 | –
6 | O=C(O)[C@H]1O[C@@H](O)[C@H](O)[C@@H](O)[C@@H]1O [GLUCURONATE] | -2.57 | -4 | 3.2 | -2 | – | –
7 | COCCc1ccc(OCC(O)CNC(C)C)cc1 (configuration not stated) [METOPROLOL] | 2.34 | – | – | – | – | –
8 | CCC1(c2ccccc2)C(=O)NC(=O)NC1=O [PHENOBARBITAL] | 1.43 | – | 7.5 | 0.11 | – | –
9 | O=C1CCC(c2ccccc2)(C2CCN(Cc3ccccc3)CC2)C(=O)N1 (configuration not stated) [BENZETIMIDE] | 3.55 | -0.184 | – | – | – | 0.087
10 | COc1ccc2c(c1)c(CC(=O)O)c(C)n2C(=O)c1ccc(Cl)cc1 [INDOMETHACIN] | 2 | – | – | – | – | –
11 | C[C@@H]1C[C@H]2[C@@H]3CCC4=CC(=O)C=C[C@]4(C)[C@@]3(F)[C@@H](O)C[C@]2(C)[C@@]1(O)C(=O)CO [DEXAMETHASONE] | 1.74 | – | – | – | – | –
12 | OC[C@H]1O[C@@](CO)(O[C@H]2O[C@H](CO)[C@@H](O)[C@H](O)[C@H]2O)[C@@H](O)[C@@H]1O | – | -4 | – | – | – | –
